# Assays:
# [1] = melting temperature; fluorescence melt of hairpins on a sequencing array, two-state fit, raised by 9.35 °C to match UV melts; conditions: sodium 0.088 M
# Summary of the method: (§1)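 In 50 mM Na-HEPES pH 8.0 containing 25 mM NaCl, hairpins from the library on a sequenced MiSeq flow cell were imaged for Cy3 fluorescence at 2.5 °C steps up to 60 °C, with Cy3 and quencher oligos annealed. After normalisation to pre-quench Cy3 and to control constructs, two-state fits with bootstrapping gave melting temperature and folding enthalpy. Four replicates were combined by inverse-variance weighting, and fitted temperatures were shifted up by 9.35 °C to match UV melts.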
# [2] = folding enthalpy; higher = less favourable; fluorescence melt of hairpins on a sequencing array, two-state fit; conditions: sodium 0.088 M
# Summary of the method: as §1
Sequence,Tm [1],folding enthalpy [2]
GGATGCCGAAAGGCCTCC (((.(((....))).))),50.5 °C,-24.9 kcal/mol
GCGATCGAAAGATGCCGC ((((((....)))..))),39.6 °C,-17 kcal/mol
GCCTTGCGAAAGCGATGC ((.(.((....)).).)),47.4 °C,-11.3 kcal/mol
GATCGAATATTCGATC ((((((....)))))),53.3 °C,-44.5 kcal/mol
GCGCGGCGAAAGCCCAGC ((..(((....)))..)),57.5 °C,-16 kcal/mol
GCGTTGCGAAAGCAAAGC ((.((((....)))).)),66 °C,-30.4 kcal/mol
GGCGACGAAAGTCAAGCC ((((((....)))..))),54.7 °C,-39.6 kcal/mol
CGCGCGGAAACGCAAGCG ((((((....)))..))),56.8 °C,-34 kcal/mol
GATCGCTGCCGCGATC ((((((....)))))),67.3 °C,-32.8 kcal/mol
GATCCTGCGAAGGATC ((((((....)))))),59.5 °C,-42.6 kcal/mol
GACTGAGGAAACTTGGTC (((..((....))..))),32.7 °C,-15.7 kcal/mol
GATCCTAGTTAGGATC ((((((....)))))),51.7 °C,-33.7 kcal/mol
CGAAACCGGAAACGGTCG (((..(((....)))))),43.8 °C,-14.9 kcal/mol
GCGGTAGTCCGC ((((....)))),58.8 °C,-21.9 kcal/mol
GGTCACGAAAGTGGAACC ((((((....)))..))),40.5 °C,-18.3 kcal/mol
GACTTGCCGAAAGGCGTC (((..(((....)))))),36.4 °C,-11.6 kcal/mol
GTGGTCGAAAGACGCAC ((((((....))).))),49.3 °C,-16.3 kcal/mol
GCGTTCGGAAACGAATGC ((.((((....)))).)),58.7 °C,-42.1 kcal/mol
GCTGCGCGAAAGCGCCGC ((.((((....)))).)),63.1 °C,-15.3 kcal/mol
GATACAGGAAACCGTATC (((((.(....).))))),36.5 °C,-29.6 kcal/mol
GCGTTCAACGC ((((...)))),56.8 °C,-23.1 kcal/mol
GTCGATGGAAACGTTGAC (((.(.(....).).))),34.6 °C,-20.5 kcal/mol
GCCCAGTCGAAAGACGGC (((..(((....)))))),49.3 °C,-13.4 kcal/mol

Sequence,Tm [1],folding enthalpy [2]
GATCTTCCCAAAGATC ((((((....)))))),45.5 °C,-32.6 kcal/mol
GCTCAGGGAAACCCGAGC ((((.((....)).)))),51.3 °C,-35.8 kcal/mol
GGCCACCGAAAGGTGCC (((.(((....)))))),60.8 °C,-15.8 kcal/mol
GCCCACGGAAACGTGAGC ((.((((....)))).)),50.9 °C,-27.2 kcal/mol
CTATTGAAAAATAG (((((....))))),23.4 °C,-8.21 kcal/mol
GTAGCGGGAAACCACTAC ((((.((....)).)))),42.2 °C,-34.1 kcal/mol
GATCACTCGGTGATC ((((((...)))))),58.9 °C,-37.8 kcal/mol
CGGTGGCGGAAACGCCCG (((..(((....)))))),47 °C,-11.5 kcal/mol
GCCGTTCGAAAGAATGGC (((.(((....))).))),62.6 °C,-40.1 kcal/mol
GAGACAACGAAAGTTCTC (((..(((....)))))),28.3 °C,-20.4 kcal/mol
CGGACTCGGAAACGACCG (((..(((....)))))),32.9 °C,-17.5 kcal/mol
GCTAACGGAAACGTTAGC (((((((....))))))),66.2 °C,-47.9 kcal/mol
GCACACGAAAGTGCTGC ((((((....))).))),54.7 °C,-34 kcal/mol
GCGACTGGAAACAGTTGC ((.((((....)))).)),55.5 °C,-45.4 kcal/mol
GCTGGCGAAAGCCGAAGC ((((((....)))..))),50.8 °C,-16.5 kcal/mol
GCTTAACGAAAGTTAGC (((.(((....)))))),44.9 °C,-21.7 kcal/mol
GATCCTGCAAAGGATC ((((((....)))))),61.3 °C,-34.6 kcal/mol
GATCTCGAAGAGATC ((((((...)))))),68.5 °C,-34.2 kcal/mol
GAGGGAGGAAACTCCTTC ((.((((....)))).)),38.3 °C,-19.7 kcal/mol
GCTTCCGAAAGGAAAGC ((((((....))).))),54.3 °C,-38.7 kcal/mol
GCGTTTGGAAACAAATGC ((.((((....)))).)),51.7 °C,-47.9 kcal/mol
GATCAGTTGCTGATC ((((((...)))))),48.8 °C,-34.1 kcal/mol
GTTTAGGGAAACCTAAGC (.(((((....))))).),33.8 °C,-21.8 kcal/mol

Sequence,Tm [1],folding enthalpy [2]
GTCTGACGAAAGTCTGAC (((.(((....))).))),57.2 °C,-34 kcal/mol
GGTCACGAAAGTGCTACC ((((((....)))..))),36.3 °C,-15.6 kcal/mol
GCATTGCGAAAGCAAAGC ((.((((....)))).)),58 °C,-18.6 kcal/mol
GGTAGCGCGAAAGCGACC (((..(((....)))))),40 °C,-13.3 kcal/mol
TAGTGGAAACACTA (((((....))))),40.9 °C,-14.9 kcal/mol
GTCCTGAAAAGGAC (((((....))))),55.9 °C,-31 kcal/mol
GGGTAAGGAAACTTACTC (.(((((....))))).),37.9 °C,-23.7 kcal/mol
GAGGAACGAAAGTTTCTC (((.(((....))).))),49.9 °C,-35.9 kcal/mol
GCGTGGCGAAAGCGATGC ((.(.((....)).).)),55.7 °C,-25.3 kcal/mol
GATCAGCTCACTGATC ((((((....)))))),52.2 °C,-31.9 kcal/mol
GTTTCACGAAAGTGGAAC (((.(((....))).))),52.2 °C,-30.5 kcal/mol
GGGATAGGAAACTATCTC (.(((((....))))).),39.8 °C,-25.3 kcal/mol
GATCTCCTTCGAGATC ((((((....)))))),52.1 °C,-42.5 kcal/mol
GCAACGCGAAAGCGCCGC ((..(((....)))..)),40.8 °C,-9.13 kcal/mol
GATCACATTGTGATC ((((((...)))))),57.9 °C,-33.7 kcal/mol
GAGACCGGAAACGGTTTC ((.((((....)))).)),49.5 °C,-22.5 kcal/mol
GCATGCGAAAGCAAATGC ((((((....)))..))),52.6 °C,-24.9 kcal/mol
GAGGAAGGAAACTTCCTC (((((((....))))))),59 °C,-35.5 kcal/mol
GATCGGAAGACCGATC ((((((....)))))),52.8 °C,-29 kcal/mol
GTGGCTCGAAAGAGTCAC (((.(((....))).))),63.8 °C,-49.6 kcal/mol
GATCTTCCCCAAGATC ((((((....)))))),41.6 °C,-35.2 kcal/mol
GACAACGAAAGTTGCGTC ((((((....)))..))),40.6 °C,-12.1 kcal/mol
GCCATGCGAAAGCGTCGC ((.(.((....)).).)),48 °C,-12.7 kcal/mol

Sequence,Tm [1],folding enthalpy [2]
GGTCATCGAAAGATAACC (((.(((....))).))),39.4 °C,-26.8 kcal/mol
GATCCCGAAAGGGTGATC ((((((....)))..))),39.8 °C,-16.1 kcal/mol
GCTAGCGAAAGCTCTAGC ((((((....)))..))),38.5 °C,-15.3 kcal/mol
GGGGTCACGAAAGTGCCC (((..(((....)))))),58.8 °C,-21.4 kcal/mol
GGATCAGGAAACTGGTCC (((.(((....))).))),51.3 °C,-39.2 kcal/mol
GACGACGAAAGTCCGTC ((((((....))).))),53.4 °C,-29.9 kcal/mol
GTAACCGAAAGGTTATAC ((((((....)))..))),43.7 °C,-13.4 kcal/mol
GCCGGAGGAAACTTCGGC ((((.((....)).)))),56.3 °C,-38.6 kcal/mol
GGAGCCGAAAGGCCGTCC ((((((....)))..))),36.3 °C,-9.47 kcal/mol
GCTGTAGGAAACTACGGC ((.((((....)))).)),53.3 °C,-42.9 kcal/mol
GGGCCGCCGAAAGGCCCC (((..(((....)))))),64.1 °C,-13.6 kcal/mol
CGATCGGAAACGACATCG ((((((....)))..))),32 °C,-24 kcal/mol
GTGTTCGAAAGAATACAC ((((((....)))..))),42.6 °C,-22.9 kcal/mol
ACTTGGAAACAAGT (((((....))))),38.4 °C,-17.8 kcal/mol
GTTAACCGAAAGGTAAAC (((.(((....))).))),41.9 °C,-25.2 kcal/mol
GGCTTATCGAAAGATGCC (((..(((....)))))),39.8 °C,-24.1 kcal/mol
GGTGGTCGAAAGACACC (((.(((....)))))),54.8 °C,-17.5 kcal/mol
GCATGGGGAAACCTATGC ((((.((....)).)))),50.8 °C,-39.4 kcal/mol
GAGAACGGAAACGTCCTC (((.(((....))).))),40.2 °C,-24.5 kcal/mol
GTTTTTGGAAACAAAAAC (((((((....))))))),51.5 °C,-41.9 kcal/mol
GTTCAAGGAAACTCGAAC ((((.((....)).)))),28.7 °C,-11.7 kcal/mol
GACCGCGAAAGCGTTGTC ((((((....)))..))),40.1 °C,-13.2 kcal/mol
GGCCTCCGAAAGGATGCC (((.(((....))).))),56.5 °C,-37.2 kcal/mol

# — the array DNA melting data of Ke et al. (doi:10.1101/2024.01.08.574731)
